Assay results of several laboratories.
Each line is one published result; the experiments were not run side by side.
Organism: Staphylococcus aureus
Effect on: microbial growth

SMILES	technique	strain	time	MIC
CC1CCC(C(C)C)C(OC(=O)C=Cc2ccc(O)c(O)c2)C1 (centres unmarked)	broth dilution	FDA209		4 mg/L
Cc1[nH]c(C(=O)Nc2ccc(C(=O)NCC(=O)O)cc2N2CCNCC2)c(Cl)c1Cl.Cl	broth dilution	ATCC29213		> 32 mg/L
O=C(C=Cc1ccc(O)c(O)c1)Oc1cccc2cccnc12	broth dilution	FDA209		8 mg/L
CC(C)(C)OC(=O)N1CCN(c2cc(C(=O)NCC(=O)O)ccc2NC(=O)c2cc(Br)c(Br)[nH]2)CC1	broth dilution	ATCC29213		> 32 mg/L
O=C(O)c1cn(C2CC2)c2cc(N3CCNCC3)c(F)cc2c1=O		MTCC96	24 h	0.12 mg/L
CN[C@@H]1[C@@H](O[C@H]2O[C@H](CO)[C@@H](N)[C@H](O)[C@H]2O)OC2C[C@@H](N)[C@@H](O[C@H]3[C@H](O)[C@@H](O)[C@H](N)C[C@@H]3N)OC2[C@@H]1O (some centres unmarked)			24 h	1.25 to 2.5 µM
CC(O)CSc1nnc(-c2cc3c(ccc4ccccc43)o2)n1-c1ccccc1 (centres unmarked)				10000 mg/L
CC(C)NCC(COc1cccc2ccccc12)OC(=O)C=Cc1ccc(O)c(O)c1 (centres unmarked)	broth dilution	FDA209		32 mg/L
Cl.N[C@H]1CCN(c2cc(C(=O)NCC(=O)O)ccc2NC(=O)c2cc(Br)c(Br)[nH]2)C1	broth dilution	ATCC29213		> 32 mg/L
O=C(C=Cc1ccc(O)c(O)c1)Oc1ccccc1	broth dilution	FDA209		16 mg/L
Cc1[nH]c(C(=O)Nc2ccc(C(=O)NCC(=O)O)cc2N2CC[C@@H](NC(=O)OC(C)(C)C)C2)c(Cl)c1Cl	broth dilution	ATCC29213		> 32 mg/L
CC(C)=CCCC(C)=CC1c2c(C)nn(-c3ccccc3)c2NN1C(=O)c1ccncc1 (centres unmarked)		MTCC96	24 h	> 100 mg/L
CC(C)(C)OC(=O)N[C@@H]1CCN(c2cc(C(=O)NCC(=O)O)ccc2NC(=O)c2cc(Br)c(Br)[nH]2)C1	broth dilution	ATCC29213		> 32 mg/L
CN[C@H](CC(C)C)C(=O)N[C@H]1C(=O)N[C@@H](CC(N)=O)C(=O)N[C@H]2C(=O)N[C@H]3C(=O)N[C@H](C(=O)N[C@H](C(=O)O)c4cc(O)cc(O)c4-c4cc3ccc4O)[C@H](O)c3ccc(c(Cl)c3)Oc3cc2cc(c3O[C@@H]2O[C@H](CO)[C@@H](O)[C@H](O)[C@H]2O[C@H]2C[C@](C)(N)[C@H](O)[C@H](C)O2)Oc2ccc(cc2Cl)[C@H]1O		ATCC29213 MSSA		0.67 µM
Cc1ccc(-c2nnc(SCC(C)O)n2-c2ccccc2)cc1 (centres unmarked)				3500 mg/L
O=C(C=Cc1ccc(O)c(O)c1)OCCc1ccccc1	broth dilution	FDA209		16 mg/L
O=C(N[C@H](CO)[C@H](O)c1ccc([N+](=O)[O-])cc1)C(Cl)Cl			24 h	5 to 10 µM
O=c1c(O[C@@H]2O[C@H](CO)[C@@H](O)[C@H](O)[C@H]2O)c(-c2ccc(O)c(O)c2)oc2cc(O)cc(O)c12	broth dilution		16 h	> 100 mg/L
C=C/C=C(\C)CC[C@@H]1C[C@@H](O)CC(=O)O1	broth dilution	ATCC6538P		256 mg/L
Cc1nn(-c2ccccc2)c2c1C(c1ccc(Cl)cc1)N(C(=O)c1ccncc1)N2 (centres unmarked)		MTCC96	24 h	> 100 mg/L
Cl.O=C(O)CNC(=O)c1ccc(NC(=O)c2cc(Br)c(Br)[nH]2)c(N2CCNCC2)c1	broth dilution	ATCC29213		> 32 mg/L
COc1ccc(C2c3c(C)nn(-c4ccccc4)c3NN2C(=O)c2ccncc2)cc1 (centres unmarked)		MTCC96	24 h	64 mg/L
O=C(O)[C@H]1O[C@@H](Oc2c(-c3ccc(O)c(O)c3)oc3cc(O)cc(O)c3c2=O)[C@H](O)[C@@H](O)[C@@H]1O	broth dilution		16 h	> 250 mg/L
CC(O)CSc1nnc(Cn2cnc3c2c(=O)n(C)c(=O)n3C)n1-c1ccccc1 (centres unmarked)				9000 mg/L
Cc1[nH]c(C(=O)Nc2ccc(C(=O)NCC(=O)O)cc2N2CC[C@H](N)C2)c(Cl)c1Cl.Cl	broth dilution	ATCC29213		> 32 mg/L
Cc1nn(-c2ccccc2)c2c1C(c1ccco1)N(C(=O)c1ccncc1)N2 (centres unmarked)		MTCC96	24 h	64 mg/L
